The values that follow come from PMC5388449 (Journal of electroanalytical chemistry (Lausanne, …, 2016).

Experiment [1] addresses T1, peanut agglutinin (PNA) (Arachis hypogaea, UniProt P02872).
T1 sequence (P02872 24-273): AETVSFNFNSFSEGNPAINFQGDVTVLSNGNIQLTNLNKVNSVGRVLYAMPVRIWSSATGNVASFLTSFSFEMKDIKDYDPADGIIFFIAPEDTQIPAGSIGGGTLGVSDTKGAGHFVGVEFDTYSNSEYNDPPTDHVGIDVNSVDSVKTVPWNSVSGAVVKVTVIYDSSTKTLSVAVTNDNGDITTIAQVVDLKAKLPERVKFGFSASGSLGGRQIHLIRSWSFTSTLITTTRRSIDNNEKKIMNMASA
In words: EIS negative control: PNA exposed to SAMs of thiolated mannosides on gold wire. The format is binding. The settings on record: single-component SAM of Man-C8-SH on gold wire, 0.5 μM PNA. A digest of the protocol: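 Gold wires cleaned in nitric acid, then 0.5 M NaBH4 for 17 h. SAMs formed from thiolated mannoside, alone or with TEG-SH (1.0 mM total in methanol), 17 h at room temperature. Lectin in 10 mM Tris pH 7.4 with 0.1 M NaCl, 1 mM CaCl2, 1 mM MnCl2; 1 h at room temperature, then rinsed. EIS run at 5.0 mm exposed wire in 5 mM 1:1 ferri/ferrocyanide in 10 mM Tris pH 7.4, 100 kHz–1 Hz, 0.22 V vs Ag/AgCl. Rct obtained by Randles-circuit fit of Nyquist plots.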

For experiment [2], the target named is Concanavalin A (Con A) (Canavalia ensiformis, UniProt P02866). In words: biochemical. It counts as binding, Canavalia ensiformis (Jack Bean). The settings on record: for ΔRct (Rct after Con A immobilization – Rct before): single-component SAM on gold wire.
Experiment [3] concerns the target Con A. Particulars: SPR, cited from earlier work.
Experiment [4] addresses Con A. Particulars: QCM, cited from earlier work.
Experiment [5] relates to Con A. The settings on record: ITC, in solution; cited from earlier work. In general terms: In ITC the heat of successive injections is recorded.
The target in experiment [6] is Con A. The settings on record: ITC, depending on ligand density on nanoparticles surface; cited from earlier work.

Read-outs that look alike come from different tables or passages of the source.

For orientation: Kd means the constant that tells how readily two partners part at equilibrium. As to `OC[C@H]1O[C@H](OCCCCCCCCS)[C@@H](O)[C@@H](O)[C@@H]1O` [A, 8-mercaptooctyl α-D-mannopyranoside], the “increase in Rct value” in experiment [1] is “negligible increase”. In experiment [2], this compound showed a Kd of 70 ± 19 nM. In addition, in experiment [2] (mixed SAM 1:4 Man-C8-SH/TEG-SH on gold wire, 0.5 μM Con A, 1 h), the ΔRct is on record as 495 ± 15 Ω. For the same compound, in experiment [2] (0.5 μM Con A, 1 h), the “ΔRct (Rct after Con A immobilization – Rct before)” value is 299 ± 51 Ω.
As for `OC[C@H]1O[C@H](O[C@@H]2[C@H](O)[C@@H](OCCCCCCCCS)O[C@H](CO)[C@H]2O)[C@@H](O)[C@@H](O)[C@@H]1O` [B, 8-Mercaptooctyl 3-O-(α-D-mannopyranosyl)-α-D-mannopyranoside], in experiment [2], binding was characterised by a dissociation constant (Kd) of 75 ± 20 nM.
For orientation: Hill coefficient means the slope factor of the fitted curve. In experiment [2], `OC[C@H]1O[C@H](OC[C@H]2O[C@H](OCCCCCCCCS)[C@@H](O)[C@@H](O)[C@@H]2O)[C@@H](O)[C@@H](O)[C@@H]1O` [C, 8-Mercaptooctyl 6-O-(α-D-mannopyranosyl)-α-D-mannopyranoside] showed a Hill coefficient of 0.73 ± 0.17, a dissociation constant Kd of 14 ± 4 nM and an LOD of 6 nM.
For `OC[C@H]1O[C@H](OC[C@H]2O[C@H](OCCCCCCCCS)[C@@H](O)[C@@H](O[C@H]3O[C@H](CO)[C@@H](O)[C@H](O)[C@@H]3O)[C@@H]2O)[C@@H](O)[C@@H](O)[C@@H]1O` [D, 8-Mercaptooctyl 3,6-di-O-(α-D-mannopyranosyl)-α-D-mannopyranoside], in experiment [2], the Hill coefficient is on record as 0.55 ± 0.05, the dissociation constant (Kd) was 30 ± 5 nM and the LOD is listed as 13 nM.
For `OC[C@H]1O[C@H](OC[C@H]2O[C@H](OCCCCCCCCS)[C@@H](O)[C@@H](O)[C@@H]2O[C@H]2O[C@H](CO)[C@@H](O)[C@H](O)[C@@H]2O)[C@@H](O)[C@@H](O)[C@@H]1O` [E, 8-Mercaptooctyl 4,6-di-O-(α-D-mannopyranosyl)-α-D-mannopyranoside], in experiment [2], the Hill coefficient came out at 0.50 ± 0.06, the dissociation constant Kd was 81 ± 31 nM and the LOD is listed as 11 nM.
As for `OCCOCCOCCS` [TEG-SH, 8-mercapto-3,6-dioxaoctanol, reference compound], in experiment [2] (0.5 μM Con A, 1 h), the “ΔRct (Rct after Con A immobilization – Rct before)” value is on record as 63 ± 13 Ω.
With `OC[C@H]1OC(O)[C@@H](O)[C@@H](O)[C@@H]1O` (stereo partly shown) [mannose], the dissociation constant Kd was 78 nM in experiment [3] (mannose functionalized on a gold surface, multivalent interactions); 135 to 400 nM in experiment [3] (mannose–Con A interaction); 71 nM in experiment [4] (1:2 binding of Con A to mannose); 250 to 400 nM in experiment [4] (mannose–Con A interaction).
`CO[C@H]1O[C@H](CO)[C@@H](O)[C@H](O)[C@@H]1O` [methyl α-D-mannopyranoside]: in experiment [5], the Ka is 0.82 × 10^4 and the Kd is 122000 nM.
Take dimannose: the dissociation constant Kd in experiment [6] is 35 to 175 nM.
